17 compounds from ChEMBL document CHEMBL4265982, “Hybrid compounds from chalcone and 1,2-benzothiazine pharmacophores as selective inhibitors of alkaline phosphatase isozymes” (Eur J Med Chem, 2018) can be followed below.

Test [1] deals with T1, Alkaline phosphatase, tissue-nonspecific isozyme (Homo sapiens, UniProt P05186).
T1 sequence (P05186 whole entry): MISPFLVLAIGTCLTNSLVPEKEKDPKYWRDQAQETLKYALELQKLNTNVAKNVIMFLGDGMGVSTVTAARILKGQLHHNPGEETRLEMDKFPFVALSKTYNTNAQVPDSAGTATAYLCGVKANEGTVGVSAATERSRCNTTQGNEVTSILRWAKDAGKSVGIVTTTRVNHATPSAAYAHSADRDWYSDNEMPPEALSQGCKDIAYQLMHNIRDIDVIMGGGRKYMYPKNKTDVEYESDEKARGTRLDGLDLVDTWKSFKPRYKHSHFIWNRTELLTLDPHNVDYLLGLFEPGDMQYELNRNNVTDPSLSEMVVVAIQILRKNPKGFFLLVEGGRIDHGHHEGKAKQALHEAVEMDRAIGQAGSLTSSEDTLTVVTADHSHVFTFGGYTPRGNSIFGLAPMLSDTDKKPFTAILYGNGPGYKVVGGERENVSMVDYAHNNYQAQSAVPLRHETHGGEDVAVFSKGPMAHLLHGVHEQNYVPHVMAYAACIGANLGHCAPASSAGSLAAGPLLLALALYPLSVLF
The experiment in a line: Inhibition of human TNAP expressed in African green monkey COS7 cell membranes using CDP-star as substrate pretreated for 5 to 10 mins followed by substrate addition and measured after 15 to 20 mins by […].

In test [2] the target is T2, Intestinal-type alkaline phosphatase (Homo sapiens, UniProt P09923). The experiment in a line: Inhibition of human IAP expressed in African green monkey COS7 cell membranes using CDP-star as substrate pretreated for 5 to 10 mins followed by substrate addition and measured after 15 to 20 mins by […]. Put shortly: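 Enzyme from transfected COS-7 lysates (h-TNAP 46 ng/well, h-IAP 57 ng/well), stored with 7.5% glycerol at -80 °C. Inhibitor tested up to 200 μM, final DMSO 1%, in 3 M DEA pH 9.8 with 2.5 mM MgCl2 and 0.05 mM ZnCl2. Preincubation 37 °C for 5–10 min, then CDP-Star added. Luminescence read after 15–20 min. IC50 from curve fitting, mean ± SEM, n = 3.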
Target sequence in this assay (P09923 whole entry): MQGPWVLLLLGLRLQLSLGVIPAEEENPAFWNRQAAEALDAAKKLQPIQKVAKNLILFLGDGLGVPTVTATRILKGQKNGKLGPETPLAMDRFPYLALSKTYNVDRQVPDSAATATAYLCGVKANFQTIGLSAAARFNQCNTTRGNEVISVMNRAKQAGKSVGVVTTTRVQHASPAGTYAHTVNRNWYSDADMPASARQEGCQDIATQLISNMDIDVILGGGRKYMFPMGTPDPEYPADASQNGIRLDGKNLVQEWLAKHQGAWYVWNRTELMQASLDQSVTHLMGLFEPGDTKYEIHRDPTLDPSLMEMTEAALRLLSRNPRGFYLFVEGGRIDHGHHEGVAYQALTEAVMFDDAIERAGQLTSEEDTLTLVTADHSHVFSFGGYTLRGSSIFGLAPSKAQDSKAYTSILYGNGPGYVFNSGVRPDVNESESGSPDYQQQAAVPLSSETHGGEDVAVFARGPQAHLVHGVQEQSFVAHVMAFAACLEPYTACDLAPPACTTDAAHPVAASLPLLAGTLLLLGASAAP

For another test, the species on record is Homo sapiens. As to the kind of experiment: Selectivity index, ratio of IC50 for human TNAP expressed in African green monkey COS7 cell membranes to IC50 for human IAP expressed in African green monkey COS7 cell membranes. The procedure, abridged: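 Ratio of IC50 at h-TNAP to IC50 at h-IAP. Each IC50 is from the CDP-Star luminescence assay on lysates of transfected COS-7 cells, pH 9.8 DEA buffer. Index > 1 means selectivity for h-IAP; < 1 means selectivity for h-TNAP.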

The subject of another test is HeLa. The experiment in a line: Cytotoxicity against human HeLa cells assessed as cell growth inhibition at 100 uM after 24 hrs by MTT assay. In kind it is functional. Conditions: read-out: GI. The procedure, abridged: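 HeLa cells seeded overnight at 2.5 × 10⁴ cells/mL, then exposed to compound (final 100 μM) for 24 h at 37 °C. MTT (5 μg/well) added for 4 h, then solubilised with 50% isopropanol/10% SDS. OD read at 570 nm minus 690 nm background. Percent inhibition relative to untreated control; triplicate, mean of three independent experiments ± SEM.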
On the technique in general: Formazan colour is commonly taken as a measure of viable cells.

The target of test [3] is T3, Alkaline phosphatase, tissue-nonspecific isozyme (Homo sapiens) (UniProt P05186).
T3 sequence (whole entry): T1 sequence (P05186 whole entry)
The experiment in a line: Non-competitive inhibition of human TNAP expressed in African green monkey COS7 cell membranes up to 0.3 uM using CDP-star as substrate pretreated for 5 to 10 mins followed by substrate addition and measured after 15 to 20 mins by double reciprocal plot analysis. Put shortly:
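Kinetics: double reciprocal plots of initial velocity versus CDP-Star concentration at several inhibitor concentrations. Enzyme is lysate of COS-7 cells transfected with h-TNAP plasmid (lipofectamine, 5 h, 37 °C, harvested 40–72 h). Buffer 3 M DEA pH 9.8, 2.5 mM MgCl2, 0.05 mM ZnCl2. Preincubation 5–10 min at 37 °C, luminescence read 15–20 min after substrate.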

In test [4] the target is T3, Alkaline phosphatase, tissue-nonspecific isozyme (Homo sapiens). As to the kind of experiment: Potency index, ratio of levamisole IC50 to test compound IC50 for human TNAP.
For test [5], the target named is T2, Intestinal-type alkaline phosphatase. The experiment in a line: Competitive inhibition of human IAP expressed in African green monkey COS7 cell membranes up to 1.5 uM using CDP-star as substrate pretreated for 5 to 10 mins followed by substrate addition and measured after 15 to 20 mins by double reciprocal plot analysis.
Target sequence in this assay (P09923 whole entry, looked up): as the sequence (P09923 whole entry) above

Active and inactive are the calls of the source. No cut-off for these calls is given here.

For `O=C1/C(=C/c2cccc(F)c2)NS(=O)(=O)c2ccccc21`, the IC50 in test [1] was found to be 3.19 µM; in test [2], 9.93 µM. Also, the Ratio IC50 in the test filed under Homo sapiens was found to be 0.3. For the same compound, the inhibition of growth at 100 µM in the test on HeLa was 53%.

Consider `O=C1/C(=C/c2ccc(Cl)cc2)NS(=O)(=O)c2ccccc21`, for which the IC50 in test [1] came to 0.25 µM; in test [2] it was 4.35 µM. For the same compound, the Ratio IC50 in the test listed under Homo sapiens was 0.1; in test [4], 80. Moreover, in the test on HeLa, the inhibition of growth at 100 µM was found to be 55%. For the same compound, the inhibition entry in test [3] is “Active”.

For `c1ccc([C@H]2CN3CCSC3=N2)cc1` [LEVAMISOLE], in test [2], the IC50 was greater than 200 µM.

On to `O=C1/C(=C/c2ccccc2Br)NS(=O)(=O)c2ccccc21`, for which the IC50 in test [1] was greater than 200 µM; in test [2], 7.43 µM. In the test listed under Homo sapiens, the Ratio IC50 was greater than 1. Besides, in the test on HeLa, the inhibition of growth at 100 µM stood at 53%.

As for `O=C1/C(=C/c2c(F)cccc2F)NS(=O)(=O)c2ccccc21`, the IC50 was 1.53 µM in test [1] and 10.6 µM in test [2]. Moreover, the Ratio IC50 in the test listed under Homo sapiens amounted to 0.1. Further, in the test with HeLa, the inhibition of growth at 100 µM was found to be 17%.

In the case of `Cc1ccccc1/C=C1\NS(=O)(=O)c2ccccc2C1=O`, the 50% inhibitory concentration (IC50) was found to be 2.36 µM in test [1] and 3.75 µM in test [2]. The Ratio IC50 in the test filed under Homo sapiens amounted to 0.6. Besides, in the test with HeLa, the inhibition of growth at 100 µM was found to be 7%.

For the compound `O=C1/C(=C/c2cccc(O)c2)NS(=O)(=O)c2ccccc21`, the IC50 in test [1] was determined as 3.57 µM; in test [2] it was 1.21 µM. In the test listed under Homo sapiens, the Ratio IC50 was determined as 3. Moreover, the inhibition of growth at 100 µM in the test on HeLa stood at 15%.

Take `O=C1/C(=C/c2ccc(Cl)cc2Cl)NS(=O)(=O)c2ccccc21`: the values for the IC50 in test [1] and in test [2] were greater than 200 µM and 4.96 µM, respectively. In addition, the Ratio IC50 in the test listed under Homo sapiens was greater than 53. Moreover, the inhibition of growth at 100 µM with HeLa was 59%.

As to `O=C1/C(=C/c2ccccc2)NS(=O)(=O)c2ccccc21`, the values for the IC50 in test [1] and in test [2] were 0.66 µM and 1.78 µM, respectively. Also, in the test listed under Homo sapiens, the Ratio IC50 came out at 0.4. The inhibition of growth at 100 µM in the test on HeLa was 19%.

Turning to `O=C1/C(=C/c2ccc(Br)cc2)NS(=O)(=O)c2ccccc21`, the IC50 was found to be 1.43 µM in test [1] and 3.69 µM in test [2]. Besides, in the test listed under Homo sapiens, the Ratio IC50 is 0.4. Besides, the inhibition of growth at 100 µM in the test on HeLa came out at 59%.

With `COc1ccccc1/C=C1\NS(=O)(=O)c2ccccc2C1=O`, the IC50 was determined as 2.59 µM in test [1] and 1.24 µM in test [2]. In the test listed under Homo sapiens, the Ratio IC50 was found to be 2.1. In the test with HeLa, the inhibition of growth at 100 µM came to 17%.

For `O=C1/C(=C/c2ccc(F)cc2)NS(=O)(=O)c2ccccc21`, the half-maximal inhibitory concentration (IC50) in test [1] worked out at 1.35 µM; in test [2], 3.06 µM. Also, the Ratio IC50 in the test listed under Homo sapiens was 0.4. Besides, the inhibition of growth at 100 µM in the test with HeLa stood at 41%.

With `O=C1/C(=C/c2cccc(Br)c2)NS(=O)(=O)c2ccccc21`, the IC50 in test [1] was greater than 200 µM; in test [2], 2.55 µM. For the same compound, in the test filed under Homo sapiens, the Ratio IC50 is greater than 26. Besides, in the test on HeLa, the inhibition of growth at 100 µM amounted to 65%.

Take `N[C@@H](Cc1ccccc1)C(=O)O` [PHENYLALANINE]: the IC50 in test [1] was greater than 200 µM. In addition, in the test listed under Homo sapiens, the Ratio IC50 was greater than 2.

On to `COc1ccc(/C=C2\NS(=O)(=O)c3ccccc3C2=O)cc1`, for which the IC50 in test [1] stood at 4.04 µM; in test [2], 1.53 µM. Besides, the Ratio IC50 in the test listed under Homo sapiens is 2.6. Besides, in the test with HeLa, the inhibition of growth at 100 µM worked out at 11%.

On to `O=C1/C(=C/c2cccc(Cl)c2)NS(=O)(=O)c2ccccc21`, for which the IC50 in test [1] was greater than 200 µM; in test [2], 3.77 µM. The Ratio IC50 in the test listed under Homo sapiens is greater than 50. Moreover, the inhibition of growth at 100 µM with HeLa came to 64%.

`COc1cccc(/C=C2\NS(=O)(=O)c3ccccc3C2=O)c1`: the half-maximal inhibitory concentration (IC50) in test [1] is greater than 200 µM; in test [2], 1.04 µM. Also, in the test filed under Homo sapiens, the Ratio IC50 was greater than 190. In the test with HeLa, the inhibition of growth at 100 µM was determined as 39%. In test [5], the inhibition result was “Active”.

As usually defined, the IC50 is the concentration that gives 50% inhibition.
